Reference: ChEMBL document CHEMBL1158762, “Antineoplastic agents. 534. isolation and structure of sansevistatins 1 and 2 from the African Sansevieria ehrenbergii” (2005)
Values after ≈ are worked out from the molar mass of the structure shown. Active and inactive are the calls of the source. The rule behind the calls is not given here.

How the values were obtained:
Cryptococcus neoformans [1] = assay: Antimicrobial activity against Cryptococcus neoformans ATCC 90112 by broth micro dilution assay; format: functional
Candida albicans [2] = assay: Antimicrobial activity against Candida albicans ATCC 90028 by broth micro dilution assay; format: functional
Streptococcus pneumoniae [3] = assay: Antimicrobial activity against Streptococcus pneumoniae ATCC 6303 at 64 ug/mL by broth micro dilution assay; format: functional, organism-based
Micrococcus luteus [4] = assay: Antimicrobial activity against Micrococcus luteus presque Isle 456 at 64 ug/mL by broth micro dilution assay; format: functional, organism-based
Staphylococcus aureus = assay: Antimicrobial activity against Staphylococcus aureus at 64 ug/mL by broth micro dilution assay; format: functional, organism-based
Enterococcus faecalis = assay: Antimicrobial activity against Enterococcus faecalis at 64 ug/mL by broth micro dilution assay; format: functional, organism-based
Escherichia coli = assay: Antimicrobial activity against Escherichia coli at 64 ug/mL by broth micro dilution assay; format: functional, organism-based
Enterobacter cloacae = assay: Antimicrobial activity against Enterobacter cloacae at 64 ug/mL by broth micro dilution assay; format: functional, organism-based
[5] = test system: Stenotrophomonas maltophilia; assay: Antimicrobial activity against Stenotrophomonas maltophilia at 64 ug/mL by broth micro dilution assay; format: functional, organism-based
Neisseria gonorrhoeae = assay: Antimicrobial activity against Neisseria gonorrhoeae at 64 ug/mL by broth micro dilution assay; format: functional, organism-based
P388 = assay: Growth inhibition of mouse P388 cells after 48 hrs; format: functional; conditions: P388, 48 h, read-out: ED50 (the source's name)
Summary of the method: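 Murine P388 leukemia cells were preincubated 24 h in Fisher medium with 10% horse serum, then exposed to serial compound dilutions for 48 h. Cells were counted on an electronic particle counter, and ED50 for growth inhibition was calculated from the counts.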

BXPC-3 = assay: Growth inhibition of humanBxPC3 cells after 48 hrs; format: functional; conditions: Homo sapiens, BXPC-3, 48 h
Summary of the method: (§1)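 NCI sulforhodamine B assay. Cells in RPMI1640 with 5% fetal bovine serum were seeded and incubated 24 h, then exposed to serial dilutions for 48 h. Plates were TCA-fixed, SRB-stained and read for optical density. GI50 is the concentration giving 50% reduction in net protein increase, calculated from OD data.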

MCF7 = assay: Growth inhibition of human MCF7 cells after 48 hrs; format: functional; conditions: MCF7, 48 h; summary of the method: as §1
SF-268 = assay: Growth inhibition of human SF268 cells after 48 hrs; format: functional; conditions: SF-268, 48 h; summary of the method: as §1
NCI-H460 = assay: Growth inhibition of human NCI-H460 cells after 48 hrs; format: functional; conditions: NCI-H460, 48 h; summary of the method: as §1
KM-20L2 = assay: Growth inhibition of human KM20L2 cells after 48 hrs; format: functional; conditions: KM-20L2, 48 h; summary of the method: as §1
DU-145 = assay: Growth inhibition of human DU145 cells after 48 hrs; format: functional; conditions: DU-145, 48 h; summary of the method: as §1
Streptococcus pneumoniae [6] = assay: Antimicrobial activity against Streptococcus pneumoniae ATCC 6303 by broth micro dilution assay; format: functional
Micrococcus luteus [7] = assay: Antimicrobial activity against Micrococcus luteus presque Isle 456 by broth micro dilution assay; format: functional
Summary of the method: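 NCCLS broth microdilution. Compounds reconstituted in a small volume of sterile DMSO and diluted in the appropriate medium immediately before testing. MIC read as the lowest concentration giving no visible growth (optically clear). Assays repeated on separate days.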

Cryptococcus neoformans [8] = assay: Antimicrobial activity against Cryptococcus neoformans ATCC 90112 at 64 ug/mL by broth micro dilution assay; format: functional, organism-based
Candida albicans [9] = assay: Antimicrobial activity against Candida albicans ATCC 90028 at 64 ug/mL by broth micro dilution assay; format: functional, organism-based

SMILES	MIC (Cryptococcus neoformans [1]) [µg/mL]	MIC (Candida albicans [2]) [µg/mL]	Activity (Streptococcus pneumoniae [3])	Activity (Micrococcus luteus [4])	Activity (Staphylococcus aureus)	Activity (Enterococcus faecalis)	Activity (Escherichia coli)	Activity (Enterobacter cloacae)	Activity [5]	Activity (Neisseria gonorrhoeae)	EC50 (P388) [µg/mL]	GI50 (BXPC-3) [µg/mL]	GI50 (MCF7) [µg/mL]	GI50 (SF-268) [µg/mL]	GI50 (NCI-H460) [µg/mL]	GI50 (KM-20L2) [µg/mL]	GI50 (DU-145) [µg/mL]	MIC (Streptococcus pneumoniae [6]) [µg/mL]	further results
C[C@@H]1CC[C@@]2(OC1)O[C@H]1C[C@H]3[C@@H]4CC=C5C[C@@H](O[C@@H]6O[C@H](CO)[C@@H](O[C@@H]7OC[C@@H](O)[C@H](O)[C@H]7O)[C@H](O)[C@H]6O[C@@H]6O[C@@H](C)[C@H](O)[C@@H](O)[C@H]6O)CC[C@]5(C)[C@H]4CC[C@]3(C)[C@H]1[C@@H]2C	2 (≈ 2.34 µM)	4 (≈ 4.68 µM)	inactive	inactive	inactive	inactive	inactive	inactive	inactive	inactive	2.6 (≈ 3.04 µM)	1.7 (≈ 1.99 µM)	1.4 (≈ 1.64 µM)	1.3 (≈ 1.52 µM)	1.2 (≈ 1.4 µM)	0.5 (≈ 0.585 µM)	1.1 (≈ 1.29 µM)		
C[C@@H]1CC[C@@]2(OC1)O[C@H]1C[C@H]3[C@@H]4CC=C5C[C@@H](O[C@@H]6O[C@H](CO)[C@@H](O[C@@H]7O[C@@H](C)[C@H](O)[C@@H](O)[C@H]7O)[C@H](O)[C@H]6O[C@@H]6O[C@@H](C)[C@H](O)[C@@H](O)[C@H]6O)CC[C@]5(C)[C@H]4CC[C@]3(C)[C@H]1[C@@H]2C [DIOSCIN]	1 (≈ 1.15 µM)	2 (≈ 2.3 µM)			inactive	inactive	inactive	inactive	inactive	inactive	1.5 (≈ 1.73 µM)	1.1 (≈ 1.27 µM)	1.6 (≈ 1.84 µM)	1.2 (≈ 1.38 µM)	1.6 (≈ 1.84 µM)	1.6 (≈ 1.84 µM)	1.6 (≈ 1.84 µM)	32 (≈ 36.8 µM)	MIC (Micrococcus luteus [7]): 4 µg/mL (≈ 4.6 µM)
C[C@@H]1CC[C@@]2(OC1)O[C@H]1C[C@H]3[C@@H]4CC=C5C[C@@H](O)CC[C@]5(C)[C@H]4CC[C@]3(C)[C@H]1[C@@H]2C [DISOGENIN]			inactive		inactive	inactive	inactive	inactive	inactive	inactive	4.3 (≈ 10.4 µM)	> 10	> 10	> 10	> 10	> 10	8.5 (≈ 20.5 µM)		MIC (Micrococcus luteus [7]): 32 µg/mL (≈ 77.2 µM); Activity (Cryptococcus neoformans [8]): inactive; Activity (Candida albicans [9]): inactive
C[C@@H]1CC[C@@]2(OC1)O[C@H]1C[C@H]3[C@@H]4CC=C5C[C@@H](O[C@@H]6O[C@H](CO)[C@@H](O)[C@H](O)[C@H]6O[C@@H]6O[C@@H](C)[C@H](O)[C@@H](O)[C@H]6O)CC[C@]5(C)[C@H]4CC[C@]3(C)[C@H]1[C@@H]2C [OPHIOPOGONIN C]	1 (≈ 1.38 µM)	2 (≈ 2.77 µM)		inactive	inactive	inactive	inactive	inactive	inactive	inactive	1.5 (≈ 2.07 µM)	1.8 (≈ 2.49 µM)	2 (≈ 2.77 µM)	1.8 (≈ 2.49 µM)	1.8 (≈ 2.49 µM)	1.7 (≈ 2.35 µM)	1.6 (≈ 2.21 µM)	16 (≈ 22.1 µM)	
C[C@@H]1CC[C@@]2(OC1)O[C@H]1C[C@H]3[C@@H]4[C@H](O)C=C5C[C@@H](O[C@@H]6O[C@H](CO)[C@@H](O)[C@H](O)[C@H]6O[C@@H]6O[C@@H](C)[C@H](O)[C@@H](O)[C@H]6O)CC[C@]5(C)[C@H]4CC[C@]3(C)[C@H]1[C@@H]2C [SANSEVIERIN A]	64 (≈ 86.6 µM)	64 (≈ 86.6 µM)	inactive	inactive	inactive	inactive	inactive	inactive	inactive	inactive	> 10	> 10	> 10	> 10	> 10	> 10	> 10		
C=C1CC[C@@]2(OC1)O[C@H]1C[C@H]3[C@@H]4CC=C5C[C@@H](O[C@@H]6O[C@H](CO)[C@@H](O[C@@H]7O[C@@H](C)[C@H](O)[C@@H](O)[C@H]7O)[C@H](O)[C@H]6O[C@@H]6O[C@@H](C)[C@H](O)[C@@H](O)[C@H]6O)CC[C@]5(C)[C@H]4CC[C@]3(C)[C@H]1[C@@H]2C [SANSEVISTATIN 1]	1 (≈ 1.15 µM)	2 (≈ 2.31 µM)	inactive	inactive	inactive	inactive	inactive	inactive	inactive	inactive	1.6 (≈ 1.85 µM)	1.1 (≈ 1.27 µM)	1.1 (≈ 1.27 µM)	1.3 (≈ 1.5 µM)	0.43 (≈ 0.496 µM)	0.47 (≈ 0.542 µM)	1 (≈ 1.15 µM)		
C[C@@H]1CC[C@@]2(OC1)O[C@H]1C[C@H]3[C@@H]4CC=C5C[C@@H](O[C@@H]6O[C@H](CO)[C@@H](O[C@@H]7OC[C@H](O)[C@H](O)[C@H]7O)[C@H](O)[C@H]6O[C@@H]6O[C@@H](C)[C@H](O)[C@@H](O)[C@H]6O)CC[C@]5(C)[C@H]4CC[C@]3(C)[C@H]1[C@@H]2C [SANSEVISTATIN 2]	1 (≈ 1.17 µM)			inactive	inactive	inactive	inactive	inactive	inactive	inactive	1.7 (≈ 1.99 µM)	0.93 (≈ 1.09 µM)	0.62 (≈ 0.725 µM)	0.68 (≈ 0.795 µM)	0.26 (≈ 0.304 µM)	0.22 (≈ 0.257 µM)	0.42 (≈ 0.491 µM)	32 (≈ 37.4 µM)	Activity (Candida albicans [9]): inactive
